The results in this text go back to ChEMBL document CHEMBL5131498, “Synthesis and biological evaluation of orally active prodrugs and analogs of para-aminosalicylic acid (PAS)” (Eur J Med Chem, 2022).

In brackets after ≈: the same amount, converted by molar mass.

Holding throughout (format): functional
Assay [1] has as its system Mycobacterium tuberculosis. Kind of assay: Antimycobacterial activity against multidrug resistant Mycobacterium tuberculosis H37Rv assessed as inhibition of bacterial growth measured after 2 weeks by microbroth dilution method. Conditions: 336 h. In short, it runs like this:
(§1)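 Diluted 1000-fold into 96-well plates with 2-fold serial compound dilutions and incubated at 37 °C for 2 weeks. Growth scored by mirror at 1 and 2 weeks. MIC is the lowest concentration completely inhibiting growth; tested in duplicate. DMSO, isoniazid and linezolid served as controls.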

Assay [2] relates to Mycobacterium tuberculosis. Kind of assay: Antimycobacterial activity against extensively drug resistant Mycobacterium tuberculosis H37Rv assessed as inhibition of bacterial growth measured after 2 weeks by microbroth dilution method. Conditions: 336 h. In short, it runs like this: as §1
Assay [3] relates to Mycobacterium tuberculosis. Nature of the assay: Antimycobacterial activity against PAS resistant Mycobacterium tuberculosis H37Rv harboring E153A mutant assessed as inhibition of bacterial growth measured after 2 weeks by microbroth dilution method. In short, it runs like this:
as §1

Assay [4] has as its system Mycobacterium tuberculosis. Nature of the assay: Antimycobacterial activity against PAS resistant Mycobacterium tuberculosis H37Rv harboring S150G mutant assessed as inhibition of bacterial growth measured after 2 weeks by microbroth dilution method. In outline:
as §1

Assay [5] relates to Mycobacterium tuberculosis. Nature of the assay: Antimycobacterial activity against PAS resistant Mycobacterium tuberculosis H37Rv harboring R49W mutant assessed as inhibition of bacterial growth measured after 2 weeks by microbroth dilution method. In outline: as §1

For `Nc1cc(O)c(C(=O)O)cc1F`, the MIC90 in assay [1] is 6.3 µM (≈ 1.08 µg/mL); in assay [2], ≥ 50 µM; in assay [3], “>=50 uM”; in assay [4], “>=50 uM”; in assay [5], “>=50 uM”.
`Nc1ccc(C(=O)O)c(O)c1` [AMINOSALICYLIC ACID]: the MIC90 in assay [1] was 0.2 µM (≈ 0.0306 µg/mL); in assay [2] it was ≥ 50 µM; in assay [3], 12.5 µM (≈ 1.91 µg/mL); in assay [4], 12.5 µM (≈ 1.91 µg/mL); in assay [5], 12.5 µM (≈ 1.91 µg/mL).
Take `NNC(=O)c1ccncc1` [ISONIAZID]: the MIC90 in assay [1] was 0.4 µM (≈ 0.0549 µg/mL); in assay [2] it was 6.3 µM (≈ 0.864 µg/mL); in assay [3], 0.3 µM (≈ 0.0411 µg/mL); in assay [4], 0.3 µM (≈ 0.0411 µg/mL); in assay [5] it was 0.3 µM (≈ 0.0411 µg/mL).
Consider `CC(=O)NC[C@H]1CN(c2ccc(N3CCOCC3)c(F)c2)C(=O)O1` [LINEZOLID], for which the MIC90 in assay [1] was 0.8 µM (≈ 0.27 µg/mL); in assay [2], 0.9 µM (≈ 0.304 µg/mL); in assay [3] it was 1.9 µM (≈ 0.641 µg/mL); in assay [4], 1.9 µM (≈ 0.641 µg/mL); in assay [5], 1.9 µM (≈ 0.641 µg/mL).
